Assay outcomes from PubChem.
Rows were chosen to be rich in hits. Some 1.3% of all compounds tested hit in one or more screens of this group.
HCV NS3 hel inh: blocks Hepatitis C virus NS3 helicase unwinding; NS3 helicase DNA unwinding, Cy5 molecular beacon fluorescence; inhibition, % at 10.9 µM; 290,000 tested, 0.56% active;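 active means inhibition above the mean of all tested compounds plus 3 SD, set per campaign, cut at about 35% in these data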
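System: NS3 helicase fragment of HCV / Schedule: 1 h at 25 °C / Control set: DMSO alone as 0% and 110 µM thioflavine S as 100% / Reagent: Cy5/quencher beacon DNA duplex and ATP to start / Technique: Cy5 fluorescence / Replication: singlicate / Evaluation: % inhibition of end-to-start signal ratio versus controls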
TbMetRS inhib: blocks T. brucei methionyl-tRNA synthetase activity. purified T. brucei MetRS, ATP depletion, Kinase-Glo luminescence. inhibition, % at 11.9 µM. 360,000 tested, 0.4% active;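 active means inhibition above a per-plate cutoff of the control wells' mean inhibition plus 3 SD, cut at about 5.5% in these data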
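assay system = parasite MetRS enzyme | timing = 15 min preincubation, 2 h reaction, all 25 °C | evaluation = percent inhibition relative to median high and low control wells | medium = HEPES buffer containing pyrophosphatase, BSA, spermine, DTT | compound = single dose, 11.9 µM final nominal, 0.9% final DMSO | detection = Kinase-Glo luminescence, ATP depletion format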
HCV core dimer: HCV core protein dimerization inhibition; TR-FRET GST/Flag-core106 dimerization, 1536-well; inhibition, % at 5 µM; 300,000 tested, 0.33% active; AID 1899;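 active means inhibition above the mean of all tested compounds plus 3 SD, set per screening campaign, cut at about 45% in these data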
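test system = GST/Flag-tagged HCV core106 proteins | probe or stimulus = Eu donor and XL665 acceptor anti-tag antibodies | times = compound-protein-antibody incubation 4 h at 22.5 °C | signal = TR-FRET, excitation 340 nm, emission 617 and 671 nm | measure = percent inhibition of core106 dimerization signal | controls = wells lacking GST-core106 and wells with excess unlabelled core106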
Hep lipid drop: hepatic lipid droplet formation modulation; inhibition, % at 6.5 µM; AML12 mouse hepatocytes, oleate lipid droplets, BODIPY imaging; AID 1656; 240,000 tested, 0.4% active;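 active means lipid droplet intensity inhibited by at least 50%, with more than 500 cells counted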
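Material – AML12 mouse liver cells · Also added – oleate loading, 100 µM · Compound dosing – 6.5 µM single-point dosing · Times – overnight treatment with compound plus oleate · Measured by – fluorescence imaging, 20x objective, two fields per well · Read-out – percent inhibition of filter-corrected integrated lipid droplet intensity per well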
NS3 helicase cf: confirmation of Hepatitis C virus NS3 helicase inhibitors. 1,600 tested, 31% active. NS3 helicase DNA unwinding, Cy5 molecular beacon fluorescence. shares compounds with HCV NS3 hel inh. inhibition, % at 10.9 µM;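 active means inhibition above the mean of all tested compounds plus 3 SD, cutoff set per campaign, cut at about 36% in these data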
FID counter trip: displaces DNA intercalator in HCV helicase counter-screen; shares compounds with HCV NS3 hel inh; DNA fluorescent intercalator displacement, fluorescence; inhibition, % at 7.9 µM; 1,600 tested, 4% active; AID 1945; in the data active means inhibition above about 37%;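 further: higher means more displacement of ethidium bromide from the DNA hairpin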
FID counter DR: DNA intercalator displacement in dose response; 120 tested, under 10 active; IC50, µM; fluorescent intercalator displacement from DNA, fluorescence; shares compounds with HCV NS3 hel inh; call rule not given here
Each line names hits and unclear results; the compound was inactive in the other large screens (follow-up assays come after a bar, where shown).

COc1ccc(NC(=O)CSc2nc3c(c(=O)n2-c2ccccc2OC)SCC3)cc1	none
Cc1cc(C)cc(N(CC(=O)NC(C)C)C(=O)CCC(=O)Nc2ccccn2)c1	none
C/C(=N/NC(=O)c1cccs1)c1cccs1	none
CCN(CC)c1ccc(N=Cc2ccccc2[N+](=O)[O-])cc1	HCV NS3 hel inh 41.3 | NS3 helicase cf inactive | FID counter trip inactive
CCOC(=O)[C@]12CCC=C1N(Cc1ccc3c(c1)OCO3)C(=O)[C@H](CC(=O)NCCc1ccccc1OC)C2	none (no result: HCV NS3 hel inh, HCV core dimer, Hep lipid drop)
CCc1cc2c(=O)n(Cc3ccco3)c(SCc3c(C)noc3C)nc2s1	HCV NS3 hel inh 51 | NS3 helicase cf 48 | FID counter trip inactive | FID counter DR inactive
O=[N+]([O-])c1cccc(CON=Cc2cc(Cl)ccc2O)c1	none (no result: HCV NS3 hel inh, HCV core dimer, Hep lipid drop)
C=CCN(c1ccc(C(=O)NCCSc2ccccc2)cc1)S(C)(=O)=O	none
COc1ccc(OC)c(C2CC(=O)N3CN(c4ccccc4F)CSC3=C2C#N)c1 (stereo not drawn)	HCV NS3 hel inh 40 (no result: Hep lipid drop) | NS3 helicase cf 66 | FID counter trip inactive | FID counter DR inactive
CCN(CC)c1ccc(S(=O)(=O)Nc2cc(Cl)ccc2Cl)cc1NC(=S)NC(=O)C1CCCC1	HCV NS3 hel inh 58 | NS3 helicase cf inactive | FID counter trip inactive
O=C(C1=C[C@H](c2ccccc2)C[C@H](OCc2ccc(CO)cc2)O1)N1CCCCCCC1	none (no result: TbMetRS inhib, HCV core dimer)
CCOC(=O)C1=C(C)N(C)C(C)=C(C(=O)OCC)C1c1ccsc1	none
COc1ccc(NC(=O)C2Cc3c(-c4ccccc4)ccnc3O2)cc1OC (stereo not drawn)	none (no result: HCV NS3 hel inh, HCV core dimer, Hep lipid drop)
CCCCC(NC(=O)Cc1c(C)c2cc3c4c(oc3cc2oc1=O)CCCC4)C(=O)O (stereo not drawn)	HCV NS3 hel inh 40.5 | NS3 helicase cf 51.5 | FID counter trip inactive
CCC(CC)C1C(C#N)=C(N)Oc2cc(C)oc(=O)c21 (stereo not drawn)	none
O=C(Nc1ccccc1)C1=C(Nc2ccccc2)CSC1	none (no result: HCV NS3 hel inh, HCV core dimer, Hep lipid drop)
Cc1ccc(C2CC(=O)N3CN(c4ccc(Br)cc4)CSC3=C2C#N)o1 (stereo not drawn)	HCV NS3 hel inh 37, HCV core dimer 48 (no result: Hep lipid drop) | NS3 helicase cf 72 | FID counter trip inactive | FID counter DR inactive
Cc1cc(Cl)ccc1Oc1ccccc1C(=O)CC#N	HCV NS3 hel inh 37 | NS3 helicase cf 53 | FID counter trip inactive | FID counter DR inactive
O=C(O)CCCNc1cc(N2CCN(C(=O)c3ccco3)CC2)c2noc3c2c1C(=O)c1ccccc1-3	HCV NS3 hel inh 37.0 | NS3 helicase cf 72.4 | FID counter trip inactive
COc1ccc(CCN2CC(C(=O)NCCc3ncccc3C)CCC2=O)cc1 (stereo not drawn)	none (no result: HCV NS3 hel inh, HCV core dimer, Hep lipid drop)
Cc1ccc(N2C(=O)C3Sc4[nH]c(=O)sc4C(c4ccccc4)C3C2=O)cc1 (stereo not drawn)	none (no result: Hep lipid drop)
O=C(N/N=C/c1c(O)ccc2ccccc12)c1cccnc1	HCV NS3 hel inh 87 | NS3 helicase cf inactive | FID counter trip inactive
CSc1ccc(CN2CCCC(CNC(=O)c3ccc(F)cc3)C2)cc1 (stereo not drawn)	HCV NS3 hel inh 43.1 | NS3 helicase cf inactive | FID counter trip inactive
O=C(Cn1cnc2ccccc2c1=O)NCCC(=O)N1CCN(Cc2ccccc2)CC1	HCV NS3 hel inh 38 | NS3 helicase cf inactive | FID counter trip inactive
Cc1cc(C)cc(C(=O)Nc2ccc(NC(=O)Cc3ccccc3)cc2)c1	none
O=C1C(=O)N(Cc2ccncc2)C(c2cccc(O)c2)/C1=C(\O)c1ccc2c(c1)OCCO2 (stereo not drawn)	HCV NS3 hel inh 41 | NS3 helicase cf inactive | FID counter trip inactive
CC(=O)c1cn(CC(=O)NCc2ccco2)c2ccccc12	none (no result: Hep lipid drop)
CCOc1ccc(C(=O)OCC(=O)NC(C)C)cc1	none
N#CC1=C(SCC(=O)c2ccccc2)NC2=C(C(=O)CCC2)C1c1ccco1 (stereo not drawn)	HCV NS3 hel inh 38 | NS3 helicase cf inactive | FID counter trip inactive
CN1CCc2c(C#N)c(N3CCCCC3)nc(NCc3ccccc3)c2C1	none (no result: Hep lipid drop)
